# Test results published in ChEMBL document CHEMBL5303300, “EUbOPEN Chemogenomics Library - Multiplex” (2023).
# Values joined by “and” are separate entries in the source; they are usually repeats but may differ in a detail not shown here. Equal values may be shown once.
# Key:
# U2OS = test: Multiplex assay against U2OS; assay type: toxicity, cell-based; settings: human, number of replicates 2
# In short: (§1)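 Four dyes were applied at seeding to live cells: Hoechst33342, BioTracker Green Microtubule Cytoskeleton Dye, MitoTracker Red and Annexin V Alexa Fluor 680. Imaging after compound addition used a CQ1 microscope at 37°C and 5% CO2. CellPathfinder machine-learning gating then sorted cells into Hoechst high-intensity objects or normal cells, normal cells into healthy, pyknosed or fragmented nuclei, and pyknosed cells into mitotic or apoptotic, with tubulin, mitochondrial-mass and membrane-permeability phenotypes given as per cents of healthy-nucleus cells.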
# HEK-293T = test: Multiplex assay against HEK293T; assay type: toxicity, cell-based; settings: human, number of replicates 2; in short: as §1
# [1] = 24 h, 10 µM, compound concentration 10 uM
# [2] = 48 h, 1 µM, compound concentration 1 uM
# [3] = 48 h, 10 µM, compound concentration 10 uM
# [4] = 12 h, 1 µM, compound concentration 1 uM
# [5] = 12 h, 10 µM, compound concentration 10 uM
# [6] = 24 h, 1 µM, compound concentration 1 uM
compound,measurement,setting,value
Br.Oc1cc2c(cc1O)C(c1ccccc1)CNCC2 (configuration not stated),Population Apoptotic (%),U2OS; [1],50% and 44%
same,Population Healthy Nuclei (%),U2OS; [1],58% and 88%
same,Population Hoechst High Intensity Objects (%),U2OS; [1],0%
same,Population Membrane Permeable-Phenotype (%),U2OS; [1],10% and 0%
same,Population Mitochondria Different-Phenotype (%),U2OS; [1],10% and 0%
same,Population Mitotic Cells (%),U2OS; [1],50% and 55%
same,Population Normal (%),U2OS; [1],100%
same,Population Pyknosed Nuclei (%),U2OS; [1],23% and 8%
same,Population Tubulin-Different-Phenotype (%),U2OS; [1],80% and 83%
same,Population Apoptotic (%),U2OS; [2],37% and 53%
same,Population Fragmented Nuclei (%),U2OS; [2],13% and 3%
same,Population Healthy Nuclei (%),U2OS; [2],78% and 89%
same,Population Hoechst High Intensity Objects (%),U2OS; [2],0%
same,Population Membrane Permeable-Phenotype (%),U2OS; [2],5% and 0%
same,Population Mitochondria Different-Phenotype (%),U2OS; [2],2% and 0%
same,Population Mitotic Cells (%),U2OS; [2],62% and 46%
same,Population Normal (%),U2OS; [2],100% and 99%
same,Population Pyknosed Nuclei (%),U2OS; [2],8% and 7%
same,Population Tubulin-Different-Phenotype (%),U2OS; [2],64% and 99%
same,Population Apoptotic (%),U2OS; [3],44% and 64%
same,Population Healthy Nuclei (%),U2OS; [3],54% and 90%
same,Population Hoechst High Intensity Objects (%),U2OS; [3],0%
same,Population Membrane Permeable-Phenotype (%),U2OS; [3],10% and 0%
same,Population Mitochondria Different-Phenotype (%),U2OS; [3],10% and 0%
same,Population Mitotic Cells (%),U2OS; [3],55% and 35%
same,Population Normal (%),U2OS; [3],100%
same,Population Tubulin-Different-Phenotype (%),U2OS; [3],84% and 93%
same,Population Apoptotic (%),HEK-293T; [4],30% and 41%
same,Population Fragmented Nuclei (%),HEK-293T; [4],5% and 3%
same,Population Healthy Nuclei (%),HEK-293T; [4],85%
same,Population Hoechst High Intensity Objects (%),HEK-293T; [4],6% and 4%
same,Population Membrane Permeable-Phenotype (%),HEK-293T; [4],4% and 2%
same,Population Mitochondria Different-Phenotype (%),HEK-293T; [4],9% and 10%
same,Population Mitotic Cells (%),HEK-293T; [4],69% and 58%
same,Population Normal (%),HEK-293T; [4],93% and 95%
same,Population Pyknosed Nuclei (%),HEK-293T; [4],9% and 10%
same,Population Tubulin-Different-Phenotype (%),HEK-293T; [4],45% and 42%
same,Total Cell Count,HEK-293T; [4],950 and 793
same,Population Apoptotic (%),HEK-293T; [5],36% and 47%
same,Population Fragmented Nuclei (%),HEK-293T; [5],4% and 3%
same,Population Healthy Nuclei (%),HEK-293T; [5],86% and 88%
same,Population Hoechst High Intensity Objects (%),HEK-293T; [5],7% and 5%
same,Population Membrane Permeable-Phenotype (%),HEK-293T; [5],2% and 0%
same,Population Mitochondria Different-Phenotype (%),HEK-293T; [5],12% and 21%
same,Population Mitotic Cells (%),HEK-293T; [5],63% and 52%
same,Population Normal (%),HEK-293T; [5],92% and 94%
same,Population Pyknosed Nuclei (%),HEK-293T; [5],8%
same,Population Tubulin-Different-Phenotype (%),HEK-293T; [5],51% and 55%
same,Total Cell Count,HEK-293T; [5],631 and 499
same,Population Apoptotic (%),HEK-293T; [6],20% and 36%
same,Population Fragmented Nuclei (%),HEK-293T; [6],6% and 5%
same,Population Healthy Nuclei (%),HEK-293T; [6],89%
same,Population Hoechst High Intensity Objects (%),HEK-293T; [6],8% and 9%
same,Population Membrane Permeable-Phenotype (%),HEK-293T; [6],3% and 2%
same,Population Mitochondria Different-Phenotype (%),HEK-293T; [6],3%
same,Population Mitotic Cells (%),HEK-293T; [6],80% and 63%
same,Population Normal (%),HEK-293T; [6],91% and 90%
same,Population Pyknosed Nuclei (%),HEK-293T; [6],4% and 5%
same,Population Tubulin-Different-Phenotype (%),HEK-293T; [6],27% and 29%
same,Total Cell Count,HEK-293T; [6],1693 and 1195
same,Population Apoptotic (%),HEK-293T; [1],29% and 50%
same,Population Fragmented Nuclei (%),HEK-293T; [1],9% and 7%
same,Population Healthy Nuclei (%),HEK-293T; [1],86% and 88%
same,Population Hoechst High Intensity Objects (%),HEK-293T; [1],9% and 6%
same,Population Membrane Permeable-Phenotype (%),HEK-293T; [1],4% and 2%
same,Population Mitochondria Different-Phenotype (%),HEK-293T; [1],3% and 12%
same,Population Mitotic Cells (%),HEK-293T; [1],70% and 50%
same,Population Normal (%),HEK-293T; [1],90% and 93%
same,Population Pyknosed Nuclei (%),HEK-293T; [1],4%
same,Population Tubulin-Different-Phenotype (%),HEK-293T; [1],30% and 40%
same,Total Cell Count,HEK-293T; [1],1020 and 788
same,Population Apoptotic (%),HEK-293T; [2],4% and 10%
same,Population Fragmented Nuclei (%),HEK-293T; [2],20% and 11%
same,Population Healthy Nuclei (%),HEK-293T; [2],78% and 85%
same,Population Hoechst High Intensity Objects (%),HEK-293T; [2],11% and 9%
same,Population Membrane Permeable-Phenotype (%),HEK-293T; [2],6% and 5%
same,Population Mitochondria Different-Phenotype (%),HEK-293T; [2],0%
same,Population Mitotic Cells (%),HEK-293T; [2],95% and 89%
same,Population Normal (%),HEK-293T; [2],88% and 90%
same,Population Pyknosed Nuclei (%),HEK-293T; [2],1% and 2%
same,Population Tubulin-Different-Phenotype (%),HEK-293T; [2],17% and 16%
same,Total Cell Count,HEK-293T; [2],4091 and 2858
same,Population Fragmented Nuclei (%),HEK-293T; [3],23% and 14%
same,Population Healthy Nuclei (%),HEK-293T; [3],75% and 82%
same,Population Hoechst High Intensity Objects (%),HEK-293T; [3],9%
same,Population Membrane Permeable-Phenotype (%),HEK-293T; [3],8% and 5%
same,Population Mitochondria Different-Phenotype (%),HEK-293T; [3],0% and 1%
same,Population Mitotic Cells (%),HEK-293T; [3],96% and 84%
same,Population Normal (%),HEK-293T; [3],90%
same,Population Pyknosed Nuclei (%),HEK-293T; [3],1% and 3%
same,Population Tubulin-Different-Phenotype (%),HEK-293T; [3],15% and 21%
same,Total Cell Count,HEK-293T; [3],2576 and 1623
